Assay [1] has as its target Cyclin-dependent kinase 1/cyclin B (Homo sapiens, UniProt P06493). The assay can be described thus: Inhibition of [32P]ATP binding to Cyclin dependent kinase 1-cyclin B. The class given is protein-complex assay. In short, it runs like this:
(§1)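 Human recombinant Cdk–cyclin holoenzymes expressed in insect cells via baculovirus. Each reaction held 20 ng enzyme, 1 µg GST-retinoblastoma substrate and inhibitor dilutions in 20 mM Tris pH 7.4, 50 mM NaCl, 1 mM DTT, 10 mM MgCl2. Started with [32P]ATP (0.25 µCi), at 25 µM for Cdk4 or 12 µM for Cdk2/E, Cdk2/A and Cdc2/B. Ran 15 min at 25 °C. Stopped with TCA and precipitated ≥1 h at 4 °C.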

Assay [2] addresses Cyclin-dependent kinase 2/cyclin A (Homo sapiens, UniProt P24941+P20248+P78396). The assay can be described thus: (§2) Inhibition of [32P]ATP binding to Cyclin dependent kinase 2-cyclin A. The format is protein-complex assay. In short, it runs like this: (§3)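 Human recombinant Cdk–cyclin holoenzymes expressed in insect cells via baculovirus. Each reaction held 20 ng enzyme, 1 µg GST-retinoblastoma substrate and inhibitor dilutions in 20 mM Tris pH 7.4, 50 mM NaCl, 1 mM DTT, 10 mM MgCl2. Stopped with TCA and precipitated ≥1 h at 4 °C.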

For assay [3], the target named is Cyclin-dependent kinase 2/cyclin E (Homo sapiens, UniProt P24941). The assay can be described thus: Inhibition of [32P]ATP binding to Cyclin dependent kinase 2-cyclin E. The format is protein-complex assay. In a few lines:
as §3

In assay [4] the target is Cyclin-dependent kinase 2/cyclin A (Homo sapiens, UniProt P24941). Described as §2. The class given is protein-complex assay. In short, it runs like this: as §3
Assay [5] concerns the target Cyclin-dependent kinase 4/cyclin D (Homo sapiens, UniProt P11802+P24385+P30281+P30279). The experiment in a line: (§4) Inhibition of [32P]ATP binding to Cyclin dependant kinase 4-cyclin D. The class given is protein-complex assay. In a few lines:
as §1

The target of assay [6] is Cyclin-dependent kinase 4/cyclin D (Homo sapiens, UniProt P11802). The description is as §4. The class given is protein-complex assay. In short, it runs like this: as §1
For assay [7], the target named is Ribosomal protein S6 kinase alpha-5 (Homo sapiens, UniProt O75582). The experiment in a line: Inhibition of mitogen and stress-activated protein kinase-1(MSK-1 kinase).
Ribosomal protein S6 kinase alpha-5, sequence (O75582 whole entry): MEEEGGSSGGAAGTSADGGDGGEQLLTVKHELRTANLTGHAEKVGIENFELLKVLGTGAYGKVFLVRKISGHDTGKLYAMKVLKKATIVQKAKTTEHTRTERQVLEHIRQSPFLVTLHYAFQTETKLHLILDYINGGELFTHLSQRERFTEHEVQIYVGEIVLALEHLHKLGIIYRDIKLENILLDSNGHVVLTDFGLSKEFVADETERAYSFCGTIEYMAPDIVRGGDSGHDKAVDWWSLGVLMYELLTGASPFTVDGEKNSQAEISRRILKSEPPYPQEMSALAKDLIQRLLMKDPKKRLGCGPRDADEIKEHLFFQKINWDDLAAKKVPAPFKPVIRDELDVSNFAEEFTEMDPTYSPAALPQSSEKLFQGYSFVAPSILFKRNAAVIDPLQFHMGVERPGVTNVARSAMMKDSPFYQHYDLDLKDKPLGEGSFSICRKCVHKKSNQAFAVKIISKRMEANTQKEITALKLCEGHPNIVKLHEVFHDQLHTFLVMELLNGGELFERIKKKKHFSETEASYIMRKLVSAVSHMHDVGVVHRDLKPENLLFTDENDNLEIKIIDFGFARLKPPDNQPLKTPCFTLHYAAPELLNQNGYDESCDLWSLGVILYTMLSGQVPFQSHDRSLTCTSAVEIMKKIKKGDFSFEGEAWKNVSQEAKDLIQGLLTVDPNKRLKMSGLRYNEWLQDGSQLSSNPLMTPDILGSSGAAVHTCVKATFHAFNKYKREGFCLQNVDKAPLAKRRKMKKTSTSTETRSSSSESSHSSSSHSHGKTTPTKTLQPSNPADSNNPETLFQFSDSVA
Assay [8] has as its target MAP kinase-activated protein kinase 2 (Homo sapiens, UniProt P49137). The assay can be described thus: Inhibition of MAP kinase-activated protein kinase 2.
Assay [9] deals with c-Jun N-terminal kinase, JNK (Homo sapiens, UniProt P45983+P53779+P45984). The experiment in a line: Inhibition of c-Jun N-terminal kinase. The class given is protein assay.
For the next assay, the target named is Protein kinase C (PKC). The assay can be described thus: Inhibition of Protein Kinase C. The format is protein assay, Homo sapiens.
Assay [10] in a line: Inhibition of Tyrosine-protein kinase CSK.
Assay [11] addresses Mitogen-activated protein kinase 14 (Homo sapiens, UniProt Q16539). The experiment in a line: Inhibition of Stress activated protein kinase 2a.
Assay [12] concerns the target Mitogen-activated protein kinase 1 (Homo sapiens, UniProt P28482). The assay can be described thus: Inhibition of Mitogen activated protein kinase (MAPK2/erk2).
A short description of assay [13]: Inhibition of Mitogen activated protein kinase kinase 1.
Assay [14] can be described thus: Inhibition of Protein Kinase A. Also on record: species or system Homo sapiens.
Assay [15] is described as follows: Inhibition of Phosphorylase kinase.
The test system of another assay is MDA-MB-435. The assay can be described thus: In vitro inhibitory concentration is measured by the incorporation of [14C]thymidine in human breast carcinoma MDA-MB-435 cell line. The format is functional, cell-based.
Assay [16] deals with Serine/threonine-protein kinase AKT (Homo sapiens, UniProt P31751+Q9Y243+P31749). The assay can be described thus: Inhibition of Protein kinase B. The format is protein assay.
Assay [17] addresses Glycogen synthase kinase-3 beta (Homo sapiens, UniProt P49841). The assay can be described thus: Inhibition of Glycogen synthase kinase 3 beta.
Assay [18] deals with Ribosomal protein S6 kinase (P70S6K) (Homo sapiens, UniProt P23443+Q9UBS0). The experiment in a line: Inhibition of Ribosomal protein S6 kinase (p70S6K1). The class given is protein-complex assay.
Ribosomal protein S6 kinase (P70S6K), sequence (Q9UBS0 whole entry): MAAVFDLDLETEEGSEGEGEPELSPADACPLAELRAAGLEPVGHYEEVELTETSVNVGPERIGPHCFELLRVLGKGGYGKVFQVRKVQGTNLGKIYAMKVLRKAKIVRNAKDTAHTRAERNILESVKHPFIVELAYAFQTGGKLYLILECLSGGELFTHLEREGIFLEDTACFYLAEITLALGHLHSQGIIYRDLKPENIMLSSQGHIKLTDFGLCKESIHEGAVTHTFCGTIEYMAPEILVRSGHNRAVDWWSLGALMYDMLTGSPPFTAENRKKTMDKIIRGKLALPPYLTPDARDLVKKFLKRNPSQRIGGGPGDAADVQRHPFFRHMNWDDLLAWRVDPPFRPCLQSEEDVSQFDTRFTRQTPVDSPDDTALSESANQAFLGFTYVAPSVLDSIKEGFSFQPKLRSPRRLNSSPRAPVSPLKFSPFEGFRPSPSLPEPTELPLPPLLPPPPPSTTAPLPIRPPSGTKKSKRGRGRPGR
Ribosomal protein S6 kinase (P70S6K), sequence (P23443 whole entry): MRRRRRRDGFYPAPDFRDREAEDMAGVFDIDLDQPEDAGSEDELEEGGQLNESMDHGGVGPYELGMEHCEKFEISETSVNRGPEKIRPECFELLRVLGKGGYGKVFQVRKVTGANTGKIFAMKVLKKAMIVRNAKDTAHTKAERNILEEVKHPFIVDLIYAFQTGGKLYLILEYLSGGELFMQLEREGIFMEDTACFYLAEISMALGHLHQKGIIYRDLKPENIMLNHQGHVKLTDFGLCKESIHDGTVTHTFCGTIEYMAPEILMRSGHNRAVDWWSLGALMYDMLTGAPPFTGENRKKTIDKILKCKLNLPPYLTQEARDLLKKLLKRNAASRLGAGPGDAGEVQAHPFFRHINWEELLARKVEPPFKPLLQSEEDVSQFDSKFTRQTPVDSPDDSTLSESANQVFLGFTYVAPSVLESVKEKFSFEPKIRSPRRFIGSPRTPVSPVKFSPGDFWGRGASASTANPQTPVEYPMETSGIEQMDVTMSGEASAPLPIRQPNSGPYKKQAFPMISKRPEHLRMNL
The nature of assay [19]: Inhibition of 3-phosphoinisitide-dependent protein kinase-1.
In assay [20] the target is Fibroblast growth factor receptor (Homo sapiens, UniProt P22607+P11362+P22455+P21802). The experiment in a line: Inhibition of Fibroblast growth factor receptor. The format is protein assay.
Assay [21] concerns the target Mitogen-activated protein kinase 11 (Homo sapiens, UniProt Q15759). The assay can be described thus: Inhibition of Stress activated protein kinase 2b.
Assay [22] deals with T1, MAP kinase-activated protein kinase 5 (Homo sapiens, UniProt Q8IW41).
T1 sequence (Q8IW41 whole entry): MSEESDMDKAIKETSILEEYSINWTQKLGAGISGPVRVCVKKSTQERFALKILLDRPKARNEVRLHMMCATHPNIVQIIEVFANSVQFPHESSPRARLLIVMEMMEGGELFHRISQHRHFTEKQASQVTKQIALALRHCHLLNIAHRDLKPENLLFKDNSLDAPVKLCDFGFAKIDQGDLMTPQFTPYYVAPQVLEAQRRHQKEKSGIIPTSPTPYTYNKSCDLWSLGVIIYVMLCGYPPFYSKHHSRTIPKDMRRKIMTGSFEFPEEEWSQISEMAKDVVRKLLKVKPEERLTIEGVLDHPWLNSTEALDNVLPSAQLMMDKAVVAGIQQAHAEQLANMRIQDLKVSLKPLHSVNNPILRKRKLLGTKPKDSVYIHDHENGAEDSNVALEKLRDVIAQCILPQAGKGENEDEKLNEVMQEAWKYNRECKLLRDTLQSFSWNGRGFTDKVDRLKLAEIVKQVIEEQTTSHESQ
The assay can be described thus: Inhibition of p38-regulated/activated kinase (PRAK).

Drawing on ChEMBL document CHEMBL1143565, “Pyrido[2,3-d]pyrimidin-7-ones as specific inhibitors of cyclin-dependent kinase 4” (J Med Chem, 2005), this text covers IC50 for 14 compounds.

Cyclin-dependent kinase 4/cyclin D (Homo sapiens, UniProt P11802+P24385+P30281+P30279), sequence (P11802 whole entry): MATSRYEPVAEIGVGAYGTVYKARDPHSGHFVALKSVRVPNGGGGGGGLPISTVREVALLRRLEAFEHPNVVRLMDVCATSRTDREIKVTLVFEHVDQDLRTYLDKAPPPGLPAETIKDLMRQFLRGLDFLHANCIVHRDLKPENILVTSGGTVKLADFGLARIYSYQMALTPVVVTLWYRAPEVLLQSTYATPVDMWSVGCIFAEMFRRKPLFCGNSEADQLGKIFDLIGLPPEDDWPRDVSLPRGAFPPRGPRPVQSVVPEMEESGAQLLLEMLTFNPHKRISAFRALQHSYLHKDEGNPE
Cyclin-dependent kinase 4/cyclin D (Homo sapiens, UniProt P11802+P24385+P30281+P30279), sequence (P24385 whole entry): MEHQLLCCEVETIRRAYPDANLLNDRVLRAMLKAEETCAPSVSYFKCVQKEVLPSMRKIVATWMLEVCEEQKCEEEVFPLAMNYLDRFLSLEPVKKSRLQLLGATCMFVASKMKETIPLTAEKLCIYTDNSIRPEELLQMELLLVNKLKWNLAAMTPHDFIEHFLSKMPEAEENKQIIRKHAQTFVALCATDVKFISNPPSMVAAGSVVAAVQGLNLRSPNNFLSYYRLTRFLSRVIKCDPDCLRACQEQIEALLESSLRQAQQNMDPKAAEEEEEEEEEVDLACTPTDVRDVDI
Cyclin-dependent kinase 4/cyclin D (Homo sapiens, UniProt P11802+P24385+P30281+P30279), sequence (P30281 whole entry): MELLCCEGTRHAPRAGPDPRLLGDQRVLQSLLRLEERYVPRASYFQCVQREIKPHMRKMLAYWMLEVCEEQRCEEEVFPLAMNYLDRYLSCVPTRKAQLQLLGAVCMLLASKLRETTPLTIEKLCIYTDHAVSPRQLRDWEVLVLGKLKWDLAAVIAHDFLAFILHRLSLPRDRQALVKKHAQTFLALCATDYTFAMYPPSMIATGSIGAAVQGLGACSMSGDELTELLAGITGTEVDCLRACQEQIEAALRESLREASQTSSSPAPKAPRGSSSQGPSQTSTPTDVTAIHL
Cyclin-dependent kinase 4/cyclin D (Homo sapiens, UniProt P11802+P24385+P30281+P30279), sequence (P30279 whole entry): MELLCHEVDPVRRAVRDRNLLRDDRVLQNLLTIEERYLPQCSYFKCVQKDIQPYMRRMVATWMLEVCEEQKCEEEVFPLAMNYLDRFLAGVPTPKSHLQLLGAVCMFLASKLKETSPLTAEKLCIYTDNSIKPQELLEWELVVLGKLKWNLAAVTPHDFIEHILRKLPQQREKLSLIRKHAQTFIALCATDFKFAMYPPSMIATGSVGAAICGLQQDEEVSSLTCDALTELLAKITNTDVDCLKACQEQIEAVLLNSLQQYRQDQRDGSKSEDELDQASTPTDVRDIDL
MAP kinase-activated protein kinase 2, sequence (P49137 whole entry): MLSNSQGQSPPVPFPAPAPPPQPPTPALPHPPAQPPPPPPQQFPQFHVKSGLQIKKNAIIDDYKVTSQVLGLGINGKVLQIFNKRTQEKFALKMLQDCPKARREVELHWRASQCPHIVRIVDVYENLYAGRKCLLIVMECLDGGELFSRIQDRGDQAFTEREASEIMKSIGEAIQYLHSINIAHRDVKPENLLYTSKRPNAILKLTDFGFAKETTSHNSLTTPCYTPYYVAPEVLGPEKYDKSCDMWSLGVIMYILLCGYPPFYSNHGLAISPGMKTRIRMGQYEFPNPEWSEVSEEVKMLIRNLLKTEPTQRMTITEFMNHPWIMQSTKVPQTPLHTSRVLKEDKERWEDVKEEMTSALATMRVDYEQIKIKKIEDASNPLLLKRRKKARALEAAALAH
Mitogen-activated protein kinase 14, sequence (Q16539 whole entry): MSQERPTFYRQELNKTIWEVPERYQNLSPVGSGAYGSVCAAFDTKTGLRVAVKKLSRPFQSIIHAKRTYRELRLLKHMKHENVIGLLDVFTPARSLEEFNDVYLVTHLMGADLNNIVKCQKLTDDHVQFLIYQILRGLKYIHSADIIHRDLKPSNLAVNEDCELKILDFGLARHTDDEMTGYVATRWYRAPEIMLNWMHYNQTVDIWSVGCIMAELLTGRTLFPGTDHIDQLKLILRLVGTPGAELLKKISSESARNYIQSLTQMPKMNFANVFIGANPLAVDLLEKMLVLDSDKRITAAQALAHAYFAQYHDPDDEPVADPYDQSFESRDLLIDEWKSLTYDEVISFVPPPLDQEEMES
Mitogen-activated protein kinase 11, sequence (Q15759 whole entry): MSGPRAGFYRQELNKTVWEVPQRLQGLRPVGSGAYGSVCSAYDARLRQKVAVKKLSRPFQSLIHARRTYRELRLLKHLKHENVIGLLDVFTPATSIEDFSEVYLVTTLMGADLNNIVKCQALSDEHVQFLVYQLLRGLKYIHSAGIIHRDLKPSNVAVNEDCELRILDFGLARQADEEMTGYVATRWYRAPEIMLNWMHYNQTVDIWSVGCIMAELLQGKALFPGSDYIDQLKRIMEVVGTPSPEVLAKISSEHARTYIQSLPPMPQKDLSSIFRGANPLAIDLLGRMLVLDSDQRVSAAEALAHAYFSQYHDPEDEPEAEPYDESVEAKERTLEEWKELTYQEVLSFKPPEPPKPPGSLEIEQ
Glycogen synthase kinase-3 beta, sequence (P49841 whole entry): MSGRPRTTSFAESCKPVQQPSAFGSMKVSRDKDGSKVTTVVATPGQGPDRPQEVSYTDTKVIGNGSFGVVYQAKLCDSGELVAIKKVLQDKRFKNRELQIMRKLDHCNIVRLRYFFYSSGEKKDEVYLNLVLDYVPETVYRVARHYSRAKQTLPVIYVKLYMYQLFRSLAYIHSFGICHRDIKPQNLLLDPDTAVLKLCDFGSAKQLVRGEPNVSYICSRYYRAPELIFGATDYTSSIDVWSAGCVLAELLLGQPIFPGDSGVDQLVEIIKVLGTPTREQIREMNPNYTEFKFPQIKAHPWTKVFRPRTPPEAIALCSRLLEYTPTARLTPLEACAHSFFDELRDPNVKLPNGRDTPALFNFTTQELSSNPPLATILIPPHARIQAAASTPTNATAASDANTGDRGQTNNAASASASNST
Mitogen-activated protein kinase 1, sequence (P28482 whole entry): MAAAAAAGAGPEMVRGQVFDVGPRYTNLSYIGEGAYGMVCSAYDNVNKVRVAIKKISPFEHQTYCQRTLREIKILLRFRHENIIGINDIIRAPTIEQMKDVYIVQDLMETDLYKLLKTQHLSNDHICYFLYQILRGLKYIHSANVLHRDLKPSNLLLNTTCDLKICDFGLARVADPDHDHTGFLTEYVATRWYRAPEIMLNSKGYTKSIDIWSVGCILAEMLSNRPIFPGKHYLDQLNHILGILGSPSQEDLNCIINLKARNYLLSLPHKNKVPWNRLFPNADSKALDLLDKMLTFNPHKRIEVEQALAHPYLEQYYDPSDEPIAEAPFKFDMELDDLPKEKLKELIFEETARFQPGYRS

`Cc1c(Br)c(=O)n(C2CCCC2)c2nc(Nc3ccc(N4CCNCC4)cc3)ncc12`: the figures for the concentration for half-maximal inhibition (IC50) in assay [1], in [2] and in [3] were 2.61 µM, 0.439 µM and 0.95 µM, respectively.

On to `CCOC(=O)c1c(C)c2cnc(Nc3ccc(N4CCNCC4)cc3)nc2n(C2CCCC2)c1=O`, for which the IC50 (as a rule, the concentration needed to halve the response being measured) in assay [1] is above 5 µM; in [4], above 5 µM; in assay [3], above 5 µM; in assay [5], 0.006 µM.

`Cc1c(F)c(=O)n(C2CCCC2)c2nc(Nc3ccc(N4CCNCC4)cc3)ncc12`: the half-maximal inhibitory concentration (IC50) in assay [1] was above 5 µM; in assay [4], above 5 µM; in assay [3] it was above 5 µM; in [6], 0.03 µM.

With `Cc1c(I)c(=O)n(C2CCCC2)c2nc(Nc3ccc(N4CCNCC4)cc3)ncc12`, the IC50 in assay [1] came out at 1.87 µM; in assay [4] it was 0.443 µM; in [3], 0.365 µM; in assay [6] it was 0.005 µM.

For `Cc1cc(=O)n(C2CCCC2)c2nc(Nc3ccc(N4CCNC(C)(C)C4)cc3)ncc12`, the IC50 in assay [1] was above 5 µM; in assay [4], above 5 µM; in assay [3], above 5 µM; in [6], 0.065 µM.

Take `CC(=O)N1CCN(c2ccc(Nc3ncc4c(C)cc(=O)n(C5CCCC5)c4n3)cc2)CC1`: the IC50 was above 5 µM in [1], above 5 µM in assay [4], above 5 µM in [3] and 0.103 µM in [6].

For `Cc1cc(=O)n(C2CCCC2)c2nc(Nc3ccc(N4CCN(CCO)CC4)cc3)ncc12`, the half-maximal inhibitory concentration (IC50) in assay [1] is above 5 µM; in assay [4], above 5 µM; in assay [3], above 5 µM; in assay [6], 0.035 µM.

As for `Cc1cc(=O)n(C2CCCC2)c2nc(Nc3ccc(N4CCNCC4)c(Cl)c3)ncc12`, the IC50 in assay [1] was above 5 µM; in [4], above 5 µM; in assay [3] it was above 5 µM; in assay [6] it was 0.028 µM.

Consider `Cc1c(C(=O)O)c(=O)n(C2CCCC2)c2nc(Nc3ccc(N4CCNCC4)cc3)ncc12`, for which the concentration for half-maximal inhibition (IC50) in assay [1] is above 5 µM; in assay [4] it was above 5 µM; in assay [3] it was above 5 µM; in [6], 0.032 µM.

As for `CCc1c(C)c2cnc(Nc3ccc(N4CCNCC4)cc3)nc2n(C2CCCC2)c1=O`, the IC50 turned out to be 4.12 µM in assay [1], 1.54 µM in assay [4], 1.65 µM in assay [3] and 0.025 µM in [6].

In the case of `CC(=O)c1c(C)c2cnc(Nc3ccc(N4CCNCC4)cc3)nc2n(C2CCCC2)c1=O`, the half-inhibitory concentration (IC50) (in assay [7]; in [8]; in assay [9]; at Protein kinase C (PKC); in assay [10]; in assay [11]) was above 10 µM each time. Moreover, the half-maximal inhibitory concentration (IC50) in assay [12] is above 10 µM; in assay [13], above 10 µM; in assay [14], above 10 µM; in assay [15], above 10 µM; in the assay on MDA-MB-435, 0.032 µM; in [16] it was above 10 µM. Moreover, the IC50 in assay [17] was above 10 µM; in assay [18], above 10 µM; in [19], above 10 µM; in [20], 1.86 µM; in assay [21] it was above 10 µM; in [22], above 10 µM. This compound also returned a concentration for half-maximal inhibition (IC50) in [5] of 0.002 µM.

For `Cc1c(Cl)c(=O)n(C2CCCC2)c2nc(Nc3ccc(N4CCNCC4)cc3)ncc12`, the IC50 in assay [1] is above 5 µM; in assay [4], 1.62 µM; in [3] it was 1.5 µM; in assay [6], 0.016 µM.

As to `COC(=O)c1c(C)c2cnc(Nc3ccc(N4CCNCC4)cc3)nc2n(C2CCCC2)c1=O`, the 50% inhibitory concentration (IC50) in assay [1] is above 5 µM; in [4], 2.82 µM; in [3], above 5 µM; in [6], 0.004 µM.

For the compound `Cc1cc(=O)n(C2CCCC2)c2nc(Nc3ccc(N4CCCNCC4)cc3)ncc12`, the IC50 was above 5 µM in assay [1], above 5 µM in [4], above 5 µM in assay [3] and 0.052 µM in assay [6].
